Sampled rows, rich in hits. Any-hit rate of the full collection: about 3.7%.
KCNQ1 pot: potentiators or activators of KCNQ1 channel, primary screen, cell-based, thallium flux, high-throughput; B-score at 10 µM; AID 2648, 2010; CHO-K1 KCNQ1, thallium flux FluxOR fluorescence; stronger effect = higher value; Potassium voltage-gated channel subfamily KQT member 1 (Homo sapiens), P51787; actives 0.35% (n = 310,000);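 active = fluorescence ratio B-score, a plate-corrected score, at least three library SD, with initial intensity B-score within 5 SD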
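assay system = KCNQ1-transfected CHO-K1 cells | medium = assay buffer with matched DMSO | probe or stimulus = depolarizing K+/Tl+ stimulus, K2SO4 and Tl2SO4 each 12.5 mM in 5x stock | dosing = single dose | incubation = dye 90 min, compound 20 min, room temperature | detection = kinetic FluxOR fluorescence, 10 s baseline plus 110 s post-stimulus | evaluation = ratio B score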
Kir21 block: inhibitors of mouse Kir2.1 inward-rectifier potassium channel | Inward rectifier potassium channel 2 (Mus musculus), P35561 | HEK293-Kir2.1, FluxOR thallium flux fluorescence; stronger effect = lower value | B-score at 10 µM | actives 0.85% (n = 310,000);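 active = fluorescence ratio B-score at or below minus 3 SD of library scores, with starting-brightness B-score within 2 SD, cut at about -4.2 in these data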;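 also: channel flux triggered by added potassium and thallium sulfate stimulus; B-score of peak minus minimum fluorescence over baseline after thallium stimulus; more negative B-score means stronger Kir2.1 block with less thallium influx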
KCNK3 inh: human KCNK3 channel inhibitors, primary screen, CHO cells, FluxOR thallium flux, B-score; FluxOR fluorescence; stronger effect = lower value; B-score at 10 µM; actives 0.84% (n = 340,000); AID 602410, 2012;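 active = B-score under library mean minus 4 SD, starting fluorescence ratio at most library mean plus 5 SD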;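 also: more negative B-score means stronger inhibition of thallium flux through KCNK3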
KCNK9 inh: KCNK9 potassium channel inhibitors, primary screen, HEK293 cells, thallium flux | AID 488922, 2010 | Potassium channel subfamily K member 9 (Homo sapiens), Q9NPC2 | FluxOR thallium flux fluorescence; stronger effect = lower value | actives 1.2% (n = 310,000) | B-score at 10 µM;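 active = ratio B-score over 3 SD below the library mean, with starting fluorescence within 5 SD of its mean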;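 also: negative B-score means less thallium flux so channel inhibition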
Target sequence (Q9NPC2 whole entry, looked up): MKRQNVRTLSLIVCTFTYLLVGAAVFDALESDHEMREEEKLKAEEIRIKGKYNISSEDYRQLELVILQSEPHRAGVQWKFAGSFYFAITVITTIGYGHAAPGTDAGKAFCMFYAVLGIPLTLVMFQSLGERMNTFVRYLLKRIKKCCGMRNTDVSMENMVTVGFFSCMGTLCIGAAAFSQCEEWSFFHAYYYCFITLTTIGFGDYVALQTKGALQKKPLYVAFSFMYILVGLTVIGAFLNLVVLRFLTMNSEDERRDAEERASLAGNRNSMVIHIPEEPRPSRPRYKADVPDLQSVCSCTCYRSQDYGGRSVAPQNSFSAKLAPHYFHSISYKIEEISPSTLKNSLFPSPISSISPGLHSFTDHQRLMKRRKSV
KCNQ1 block: inhibitors of human KCNQ1 channel, primary screen, cell-based, thallium flux, high-throughput | CHO-K1 KCNQ1, FluxOR thallium flux fluorescence; stronger effect = higher value | B-score at 10 µM | actives 1.3% (n = 310,000);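 active = compounds whose thallium flux B-score, printed positive for inhibition, exceeds three library SD while starting fluorescence stays within three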;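 also: channel opened by potassium depolarization with thallium stimulus after 20 min compound exposure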
hERG protect: hERG rescue from dofetilide block, primary screen, cell-based, CHO-hERG, FluxOR thallium flux, dofetilide IC70; dofetilide IC70 present; activation (rescue from dofetilide block), less the hit threshold, % at 10 µM; actives 0.51% (n = 310,000); AID 1511, 2009;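 active = activation above the mean of controls blocked by dofetilide plus 5 SD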;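 also: thallium influx through hERG after potassium depolarization seen as dye fluorescence rise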
KCNK9 inh conf: KCNK9 potassium channel inhibitors, confirmation, HEK293 cells, thallium flux, duplicate. shares compounds with KCNK9 inh. FluxOR thallium flux fluorescence. inhibition, % at 10 µM. actives 43% (n = 4,900);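 active = thallium signal inhibited by more than 5 SD of the compound-free buffer control wells, on both duplicate plates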
Kir2-1 spec: mouse Kir2.1 channel inhibition, confirmation, selectivity assay for KCNK9 modulator project, cell-based, HEK293, thallium flux; shares compounds with KCNK9 inh; Kir2.1 cells, FluxOR thallium flux fluorescence; inhibition, % at 10 µM; actives 4% (n = 4,900); AID 492993, 2010;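 active = thallium signal drop more than 5 SD beyond the mean of the no-compound control wells, seen in both duplicate plates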;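 also: signal is fluorescence rise after thallium addition divided by baseline fluorescence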
HEK293 Tl ctr: thallium flux in non-induced HEK293 cells, confirmation, counter-screen for KCNK9 inhibitor project, cell-based, second counter screen, non-induced KCNK9-HEK293; actives 40% (n = 4,900); FluxOR thallium flux; inhibition, % at 10 µM; shares compounds with KCNK9 inh;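 active = thallium signal drop beyond 5 SD of the untreated control mean, on both duplicate plates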
Each line names hits and unclear results; the compound was inactive in the other large screens (follow-up assays come after a bar, where shown).

COc1ccc(S(=O)(=O)Cc2ccc(C(=O)N3CCN(c4cccc(C)c4)C(C)C3)o2)cc1 (stereo not given)	none | KCNK9 inh conf inactive | Kir2-1 spec inactive | HEK293 Tl ctr inactive
CCn1c(SCC(=O)NC2CCCCC2)nnc1-c1cc2cccc(OC)c2o1	none | KCNK9 inh conf inactive | Kir2-1 spec inactive | HEK293 Tl ctr inactive
CC(C)CCN(N=O)[C@@H](Cc1ccccc1)CN(N=O)[C@@H](Cc1ccccc1)CN(C)N=O	none
COc1cccc(/C=N/Nc2ccc(S(=O)(=O)O)cc2)c1O	none
CC(C)C(=O)Nc1ccc2nn(-c3ccc(F)cc3)nc2c1	none | KCNK9 inh conf inactive | Kir2-1 spec inactive | HEK293 Tl ctr inactive
COCC(C)NC(=O)CSc1nc(-c2ccccc2)c(-c2ccccc2)o1 (stereo not given)	none
Cn1c(-c2ccc(C=O)s2)nc2c3ccccc3c3ccccc3c21	KCNK9 inh -10, KCNQ1 block 7 | KCNK9 inh conf 33% | Kir2-1 spec inactive | HEK293 Tl ctr 72%
COc1ccccc1CN(Cc1cc2cc(C)ccc2[nH]c1=O)Cc1nnnn1Cc1ccco1	KCNK9 inh -8.7 | KCNK9 inh conf inactive | Kir2-1 spec inactive | HEK293 Tl ctr 36%
O=C(CCN1CCCCC1=O)NC1CCCN(Cc2ccc(Cl)cc2)C1 (stereo not given)	none
COc1ccc(C(CC(=O)O)c2ccc3c(c2)OCO3)cc1 (stereo not given)	none
CC(=O)N(C)c1ccc(NC(=O)C(Sc2ccccc2)c2ccccc2)cc1 (stereo not given)	none
CC(=O)c1ccc(N2CCN(C(=O)/C=C/c3ccc(S(=O)(=O)N4CCOCC4)cc3)CC2)cc1	none
CCCCCCCCNC(=O)/C(C#N)=C/c1ccc(SC)cc1	none | KCNK9 inh conf inactive | Kir2-1 spec inactive | HEK293 Tl ctr inactive
Cc1ccccc1Nc1ncnc2c1cnn2-c1ccccc1	KCNK9 inh -9.46 | KCNK9 inh conf inactive | Kir2-1 spec inactive | HEK293 Tl ctr inactive
C[C@@H]1O[C@@H](OCCC(=O)O)[C@H](O)C[C@H]1O	none (no result: KCNQ1 pot, Kir21 block, KCNK9 inh, KCNQ1 block, hERG protect)
CCOc1ccc2nc(N3CCCCCC3)sc2c1	none
O=c1sc(N2CCN(c3ccccc3F)CC2)nc2ccsc12	KCNK9 inh -13.2 | KCNK9 inh conf 35.5% | Kir2-1 spec inactive | HEK293 Tl ctr 40.0%
COc1ccccc1NC(=O)CSc1ccc(-c2ccc(-n3ccnc3)cc2)nn1	none
O=C(N/N=C/c1ccncc1)c1ccccc1[N+](=O)[O-]	none
Cc1ccc(NC(=O)COC(=O)C2(CC(=O)NC(C)C)CCCC2)cc1C	none (no result: KCNQ1 pot, Kir21 block, KCNK9 inh, KCNQ1 block, hERG protect)
CCc1nnc(NS(=O)(=O)c2ccc(NCc3cc(Cl)ccc3O)cc2)s1	none | KCNK9 inh conf inactive | Kir2-1 spec inactive | HEK293 Tl ctr inactive
NS(=O)(=O)c1ccc(NCc2cc(Cl)ccc2OCc2ccccc2F)cc1	KCNK9 inh -14.9 | KCNK9 inh conf 50.0% | Kir2-1 spec inactive | HEK293 Tl ctr 41.0%
CCOCCCNC(=S)N1CCCN(c2nc3c(C)c(C)ccc3cc2C#N)CC1	none
O=C(N/N=C/C=C/c1ccc(Br)cc1)C(O)c1ccccc1 (stereo not given)	none
COc1ccccc1CNC(=O)CCCN1C(=O)COc2ccc(C)cc21	none | KCNK9 inh conf inactive | Kir2-1 spec inactive | HEK293 Tl ctr inactive
COc1ccccc1N(C(=O)NCc1ccccc1)C1=NCC(C)S1 (stereo not given)	none | KCNK9 inh conf inactive | Kir2-1 spec inactive | HEK293 Tl ctr inactive
Oc1ccccc1C1=Nc2ccccc2N=C(c2cccs2)C1	KCNK9 inh -10 | KCNK9 inh conf 42% | Kir2-1 spec inactive | HEK293 Tl ctr 34%
COc1ccc(S(=O)(=O)Nc2nc3ccccc3nc2Nc2ccc3c(c2)OCO3)cc1	none (no result: KCNK3 inh)
O=C(Nc1ccc2c(c1)OCO2)c1ccc(Br)c(S(=O)(=O)N2CCCC2)c1	KCNK9 inh -8.73 | KCNK9 inh conf inactive | Kir2-1 spec inactive | HEK293 Tl ctr inactive
CCCc1nc(NC(=O)c2ccccc2)nc(NC(=O)c2ccccc2)n1	none
COc1ccc(OC)c(Nc2nc(-c3sc(NC(=O)C(C)(C)C)nc3C)cs2)c1	KCNK9 inh -13.1 | KCNK9 inh conf 46.0% | Kir2-1 spec inactive | HEK293 Tl ctr inactive
COc1cc(/C=N/OCC(=O)NC23CC4CC(CC(C4)C2)C3)ccc1OCc1ccccc1	none | KCNK9 inh conf inactive | Kir2-1 spec inactive | HEK293 Tl ctr 26.5%
CN(Cc1ccccc1)C(NC(=O)c1ccccc1)C(Cl)(Cl)Cl (stereo not given)	none | KCNK9 inh conf inactive | Kir2-1 spec inactive | HEK293 Tl ctr 41%
Cn1cc([N+](=O)[O-])c(C(=O)n2cccn2)n1	none
